Test results from ChEMBL document CHEMBL4842319, “Synthesis of alkynylated 1,2,4-oxadiazole/1,2,3-1H-triazole glycoconjugates: Discovering new compounds for use in chemotherapy against lung carcinoma and Mycobacterium tuberculosis” (Eur J Med Chem, 2021).
≈ marks a conversion by molar mass, not a printed value.

How the values were obtained:
SK-MEL-103 = experiment: Cytotoxicity against human SK-MEL-103 cells assessed as inhibition of cell proliferation at 25 uM incubated for 72 hrs by MTT assay relative to control; type: functional; set-up: scale not given: the % may be the effect or the level left
Outline: (§1)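 Tumor lines from NCI. PC-3, HCT-116 and NCIH-460 were grown in RPMI 1640; SKMEL-103 and AGP-01 in DMEM; all with 10% FBS at 37 °C, 5% CO2. Seeding was 0.3×10⁶ cells/mL for SKMEL-103 and AGP-01, 0.1×10⁶ for PC-3 and NCIH-460, and 0.7×10⁵ for HCT-116. Cells were exposed to compound at 25 µM for 72 h. Cells were centrifuged, 1% MTT added for 3 h, formazan dissolved in DMSO and read at 570 nm.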

[1] = Cytotoxicity against human AGP01 cells assessed as inhibition of cell proliferation at 25 uM incubated for 72 hrs by MTT assay relative to control; type: functional; set-up: scale not given: the % may be the effect or the level left; outline: as §1
HCT-116 = experiment: Cytotoxicity against human HCT-116 cells assessed as inhibition of cell proliferation at 25 uM incubated for 72 hrs by MTT assay relative to control; type: functional; set-up: scale not given: the % may be the effect or the level left; outline: as §1
PC-3 = experiment: Cytotoxicity against human PC-3 cells assessed as inhibition of cell proliferation at 25 uM incubated for 72 hrs by MTT assay relative to control; type: functional; set-up: scale not given: the % may be the effect or the level left; outline: as §1
NCI-H460 = experiment: Cytotoxicity against human NCI-H460 cells assessed as inhibition of cell proliferation at 25 uM incubated for 72 hrs by MTT assay relative to control; type: functional; set-up: scale not given: the % may be the effect or the level left; outline: as §1
[2] = tested on: Mycobacterium tuberculosis; experiment: Antimycobacterial activity against Mycobacterium tuberculosis H37Ra ATCC 25177 assessed as inhibition of bacterial growth incubated for 9 days by resazurin microtiter assay; type: functional; conditions: H37Ra ATCC 25177, 216 h, time 9 day
Outline: (§2)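 REMA broth microdilution in 7H9-S medium, run in duplicate. Test compounds were serially two-fold diluted on the plate from 64 to 0.5 µg/mL. Inoculum taken from fresh Löwenstein-Jensen culture, adjusted to McFarland no. 1 and diluted 1:20. Plates were sealed and incubated at 37 °C in normal atmosphere for 9 days, then resazurin was added. Rifampicin and ethambutol served as standards. MIC reported in µg/mL.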

[3] = tested on: Mycobacterium tuberculosis; experiment: Antimycobacterial activity against Mycobacterium tuberculosis H37Rv ATCC 27294 assessed as inhibition of bacterial growth incubated for 9 days by resazurin microtiter assay; type: functional; conditions: H37Rv ATCC 27294, 216 h, time 9 day; outline: as §2
[4] = Cytotoxicity against mouse RAW264.7 cells assessed as reduction in cell viability incubated for 48 hrs by MTT assay; type: cell-based
Outline: (§3)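 RAW 264.7 macrophages and HepG2 cells were cultured in DMEM at 37 °C, 5% CO2. For the assay, 10⁵ cells/well were preincubated for 24 h, then exposed to compounds at […] for 48 h, in duplicate. MTT (5 mg/mL in PBS) was added for 2 h and absorbance read at 570 nm. Untreated wells served as the negative control. CC50 obtained by regression analysis.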

[5] = Cytotoxicity against human HepG2 cells assessed as reduction in cell viability incubated for 48 hrs by MTT assay; type: cell-based; outline: as §3
[6] = Selectivity index, ratio of CC50 for mouse RAW264.7 cells to MIC for antimycobacterial activity against Mycobacterium tuberculosis H37Rv ATCC 27294; type: toxicity; conditions: read-out: Selectivity Index
[7] = Selectivity index, ratio of CC50 for human HepG2 cells to MIC for antimycobacterial activity against Mycobacterium tuberculosis H37Rv ATCC 27294; type: toxicity; conditions: read-out: Selectivity Index

SMILES	Activity (SK-MEL-103) [%]	Activity [1] [%]	Activity (HCT-116) [%]	Activity (PC-3) [%]	Activity (NCI-H460) [%]	MIC [2] [µg/mL]	MIC [3] [µg/mL]	CC50 at 48 h [4] [µg/mL]	CC50 at 48 h [5] [µg/mL]	selectivity ratio [6]	selectivity ratio [7]
C#CCN(c1nc(-c2cccc(C)c2)no1)C1CCCCC1	87.7	94.5	86.5	29.4	40.2	≥ 64	32 (≈ 108 µM)	25.9 (≈ 87.6 µM)	44.4 (≈ 150 µM)	0.8	1.38
CC(=O)OC[C@H]1O[C@H](OC[C@H](Cn2cc(-c3ccc(-c4noc(NC5CCCCC5)n4)cc3)nn2)OC(C)=O)C=C[C@@H]1OC(C)=O						≥ 64	≥ 64	16.3 (≈ 25.5 µM)	79.8 (≈ 125 µM)	< 0.25	< 1.24
CO[C@H]1/C=C/O[C@@]2(C)Oc3c(C)c(O)c4c(O)c(c(/C=N/N5CCN(C)CC5)c(O)c4c3C2=O)NC(=O)/C(C)=C\C=C\[C@H](C)[C@H](O)[C@@H](C)[C@@H](O)[C@@H](C)[C@H](OC(C)=O)[C@@H]1C [RIFAMPIN]						0.062 (≈ 0.0753 µM)	0.125 (≈ 0.152 µM)	80.4 (≈ 97.7 µM)	176 (≈ 214 µM)	643	1410
C#CCN(c1nc(-c2ccccc2)no1)C1CCCCC1	28.6	47		23.7	22.6	≥ 64	≥ 64	32.1 (≈ 114 µM)	109 (≈ 386 µM)	< 0.5	< 1.69
CC(=O)OC[C@H]1O[C@H](OC[C@H](Cn2cc(COc3ccc(-c4noc(C)n4)cc3)nn2)OC(C)=O)C=C[C@@H]1OC(C)=O						≥ 64	≥ 64	112 (≈ 191 µM)	37.7 (≈ 64.3 µM)	< 1.74	< 0.58
CC(=O)OC[C@H]1O[C@H](OC[C@@H](Cn2cc(CN(c3nc(-c4cccc(C)c4)no3)C3CCCCC3)nn2)OC(C)=O)C=C[C@@H]1OC(C)=O	69	38.9	69.5	9.2	26.1	≥ 64	≥ 64	46.4 (≈ 69.6 µM)	39.2 (≈ 58.8 µM)	< 0.72	< 0.61
CC(=O)OC[C@H]1O[C@H](OC[C@@H](Cn2cc(CN(c3nc(-c4ccc([N+](=O)[O-])cc4)no3)C3CCCCC3)nn2)OC(C)=O)C=C[C@@H]1OC(C)=O	30.6	47.6	39.1	28.8	36.3	≥ 64	≥ 64		> 200	1.25	
CC(=O)OC[C@H]1O[C@H](OC[C@@H](CN=[N+]=[N-])OC(C)=O)C=C[C@@H]1OC(C)=O						≥ 64	≥ 64	106 (≈ 286 µM)	> 200	< 1.66	
CCCCCCCCCCc1cn(C[C@@H](CO[C@@H]2C=C[C@H](OC(C)=O)[C@@H](COC(C)=O)O2)OC(C)=O)nn1						64 (≈ 119 µM)	64 (≈ 119 µM)	30.4 (≈ 56.5 µM)	59 (≈ 110 µM)	0.47	0.92
C#CCN(c1nc(-c2ccc(C)cc2)no1)C1CCCCC1						64 (≈ 217 µM)	≥ 64	17.6 (≈ 59.5 µM)	91.9 (≈ 311 µM)	< 0.27	< 1.43
CC(=O)OC[C@H]1O[C@H](OC[C@@H](Cn2cc(CN(c3nc(-c4cccc(Br)c4)no3)C3CCCCC3)nn2)OC(C)=O)C=C[C@@H]1OC(C)=O	52.3	59.9		45.5	27.1						
C#CCN(c1nc(-c2ccc(Br)cc2)no1)C1CCCCC1						32 (≈ 88.8 µM)	32 (≈ 88.8 µM)	15.7 (≈ 43.5 µM)	102 (≈ 283 µM)	0.48	3.18
C#CCN(c1nc(-c2ccc(C(F)(F)F)cc2)no1)C1CCCCC1						64 (≈ 183 µM)	32 (≈ 91.6 µM)	38.3 (≈ 110 µM)	61.9 (≈ 177 µM)	1.2	1.93
CC(=O)OC[C@H]1O[C@H](OC[C@H](Cn2cc(COc3ccc(-c4noc(NC5CCCCC5)n4)cc3)nn2)OC(C)=O)C=C[C@@H]1OC(C)=O						16 (≈ 23.9 µM)	16 (≈ 23.9 µM)	33.3 (≈ 49.8 µM)	99.5 (≈ 149 µM)	2.08	6.21
C#CCN(c1nc(-c2cccc(Br)c2)no1)C1CCCCC1	39.4	69.1	65.6	58.6	17.9	≥ 64	32 (≈ 88.8 µM)	31.8 (≈ 88.2 µM)	53.5 (≈ 148 µM)	0.9	1.67
C#CCN(c1nc(-c2ccc(C#C)cc2)no1)C1CCCCC1							≥ 64	13.1 (≈ 42.9 µM)	27.9 (≈ 91.5 µM)	< 0.2	< 0.43
CC(=O)OC[C@H]1O[C@H](OC[C@@H](Cn2cc(CN(c3nc(-c4ccc(-c5cn(C[C@H](CO[C@@H]6C=C[C@H](OC(C)=O)[C@@H](COC(C)=O)O6)OC(C)=O)nn5)cc4)no3)C3CCCCC3)nn2)OC(C)=O)C=C[C@@H]1OC(C)=O						≥ 64	≥ 64	117 (≈ 111 µM)	11.8 (≈ 11.2 µM)	< 1.82	< 0.18
C#CCN(c1nc(-c2ccc(Cl)cc2)no1)C1CCCCC1						32 (≈ 101 µM)	16 (≈ 50.7 µM)	15.1 (≈ 47.9 µM)	41.3 (≈ 131 µM)	0.95	2.58
CC(=O)OC[C@H]1O[C@H](OC[C@@H](Cn2cc(COc3ccc(-c4noc(N(Cc5cn(C[C@H](CO[C@@H]6C=C[C@H](OC(C)=O)[C@@H](COC(C)=O)O6)OC(C)=O)nn5)C5CCCCC5)n4)cc3)nn2)OC(C)=O)C=C[C@@H]1OC(C)=O						≥ 64	≥ 64	> 200	47 (≈ 43.6 µM)		< 0.73
O=[N+]([O-])c1ccc(-c2noc(NC3CCCCC3)n2)cc1	50.7	53.2		20.3	10.4						
CC(=O)OC[C@H]1O[C@H](OC[C@@H](Cn2cc(CN(c3nc(-c4cccc([N+](=O)[O-])c4)no3)C3CCCCC3)nn2)OC(C)=O)C=C[C@@H]1OC(C)=O	42.2	44.7	27.7	38.4		≥ 64	≥ 64	100 (≈ 144 µM)	> 200	< 1.56	
C#CCN(c1nc(-c2ccc([N+](=O)[O-])cc2)no1)C1CCCCC1	18.5	52.5	37.2	53.7		≥ 64	≥ 64	26.7 (≈ 81.9 µM)	43.7 (≈ 134 µM)	< 0.41	< 0.68
CC(=O)OC[C@H]1O[C@H](OC[C@@H](Cn2cc(CN(c3nc(-c4ccc(Cl)cc4)no3)C3CCCCC3)nn2)OC(C)=O)C=C[C@@H]1OC(C)=O						64 (≈ 93.1 µM)	64 (≈ 93.1 µM)	35.5 (≈ 51.7 µM)	46.9 (≈ 68.3 µM)	0.55	0.73
C#CCOc1ccc(-c2noc(N(CC#C)C3CCCCC3)n2)cc1						≥ 64	64 (≈ 191 µM)	101 (≈ 300 µM)	> 200	1.57	> 3.12
O=[N+]([O-])c1cccc(-c2noc(NC3CCCCC3)n2)c1	32	11.6	14.1	9.9							
CC[C@@H](CO)NCCN[C@@H](CC)CO [ETHAMBUTOL]						1 (≈ 4.89 µM)	1 (≈ 4.89 µM)	≥ 400	> 400		
CC(=O)OC[C@H]1O[C@H](OC[C@@H](Cn2cc(CN(c3nc(-c4ccc(Br)cc4)no3)C3CCCCC3)nn2)OC(C)=O)C=C[C@@H]1OC(C)=O						4 (≈ 5.47 µM)	8 (≈ 10.9 µM)	39.1 (≈ 53.5 µM)	47.6 (≈ 65.1 µM)	4.89	5.95
